Measurements: ChEMBL document CHEMBL1141864, “Structure-activity relationships in 1,4-benzodioxan-related compounds. 8.(1) {2-[2-(4-chlorobenzyloxy)phenoxy]ethyl}-[2-(2,6-dimethoxyphenoxy)ethyl]amine (clopenphendioxan) as a tool to highlight the involvement of alpha1D- and alpha1B-adrenoreceptor subtypes in the regulation of human PC-3 …” (J Med Chem, 2005)

Biological target: T1, Alpha-1D adrenergic receptor (Homo sapiens, UniProt P25100)
T1 sequence (P25100 whole entry): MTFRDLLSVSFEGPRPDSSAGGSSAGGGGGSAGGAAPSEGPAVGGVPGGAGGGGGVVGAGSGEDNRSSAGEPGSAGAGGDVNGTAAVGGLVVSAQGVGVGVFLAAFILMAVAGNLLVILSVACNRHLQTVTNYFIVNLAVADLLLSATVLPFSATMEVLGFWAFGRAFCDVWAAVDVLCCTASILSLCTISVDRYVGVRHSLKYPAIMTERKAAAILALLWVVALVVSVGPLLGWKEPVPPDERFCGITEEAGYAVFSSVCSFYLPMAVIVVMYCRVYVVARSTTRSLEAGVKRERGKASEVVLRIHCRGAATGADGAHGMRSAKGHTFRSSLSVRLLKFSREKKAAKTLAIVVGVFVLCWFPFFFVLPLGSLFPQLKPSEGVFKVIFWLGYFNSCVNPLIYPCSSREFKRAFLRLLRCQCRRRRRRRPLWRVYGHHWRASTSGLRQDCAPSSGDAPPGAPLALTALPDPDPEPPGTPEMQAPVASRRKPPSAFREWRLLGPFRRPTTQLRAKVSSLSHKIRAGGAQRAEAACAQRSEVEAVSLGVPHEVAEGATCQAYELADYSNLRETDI
Assay: Displacement of [3H]prazosin from cloned human ADRA1D expressed in CHO cells
Assay type: cell-based

SMILES | Ki
COc1cccc(OC)c1OCCNCCOc1ccccc1OCc1ccc(Cl)cc1 [CLOPENPHENDIOXAN] | 0.0316 nM
COc1cccc(OC)c1OCCNCCOc1ccccc1OCc1cccc([N+](=O)[O-])c1 | 0.0631 nM
COc1cccc(OC)c1OCCNCCOc1ccccc1OCc1ccccc1 | 0.0676 nM
COc1cccc(OC)c1OCCNCCOc1ccccc1OCc1ccccc1C | 0.126 nM
COc1cccc(OC)c1OCCNCCOc1ccccc1OCc1cccc(C)c1 | 0.2 nM
COc1cccc(OC)c1OCCNCCOc1ccccc1OCc1ccccc1Cl | 0.251 nM
COc1cccc(OC)c1OCCNCCOc1ccccc1OCc1ccccc1[N+](=O)[O-] | 0.912 nM
COc1cccc(COc2ccccc2OCCNCCOc2c(OC)cccc2OC)c1 | 0.316 nM
COc1cccc(OC)c1OCCNCCOc1ccccc1OCc1ccc([N+](=O)[O-])cc1 | 0.0501 nM
COc1cccc(OC)c1OCCNCCOc1ccccc1OCc1ccc(C)cc1 | 0.0631 nM
COc1ccccc1COc1ccccc1OCCNCCOc1c(OC)cccc1OC | 2 nM
COc1cccc(OC)c1OCCNCCOc1ccccc1OCc1cccc(Cl)c1 | 0.0501 nM
COc1ccc(COc2ccccc2OCCNCCOc2c(OC)cccc2OC)cc1 | 0.1 nM

Biological target: T2, Alpha-1D adrenergic receptor (Rattus norvegicus) (UniProt P23944)
T2 sequence (whole entry): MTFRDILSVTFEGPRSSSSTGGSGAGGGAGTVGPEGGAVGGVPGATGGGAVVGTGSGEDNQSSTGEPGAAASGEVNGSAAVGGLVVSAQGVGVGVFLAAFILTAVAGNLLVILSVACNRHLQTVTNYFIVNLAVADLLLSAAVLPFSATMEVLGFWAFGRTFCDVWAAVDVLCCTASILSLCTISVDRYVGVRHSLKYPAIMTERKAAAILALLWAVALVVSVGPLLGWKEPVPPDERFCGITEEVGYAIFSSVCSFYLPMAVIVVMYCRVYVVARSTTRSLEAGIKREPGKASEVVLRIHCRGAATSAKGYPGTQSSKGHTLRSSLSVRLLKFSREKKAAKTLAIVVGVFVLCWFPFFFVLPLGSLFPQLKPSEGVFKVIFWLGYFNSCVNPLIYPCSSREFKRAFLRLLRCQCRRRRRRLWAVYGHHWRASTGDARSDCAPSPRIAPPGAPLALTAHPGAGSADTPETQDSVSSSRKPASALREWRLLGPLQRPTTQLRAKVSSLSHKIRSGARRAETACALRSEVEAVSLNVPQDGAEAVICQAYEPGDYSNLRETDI
Assay: ADRA1D blocking activity assessed by antagonism of (-)-NE induced contractions on isolated rat thoracic aorta
Assay type: functional, tissue-based
Outline: (§1)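 Isolated rat tissue: each antagonist concentration tested four times over 0.01–1 μM; pK_B calculated by van Rossum method from shifts of (-)-noradrenaline contraction curves (vas deferens, α1A; thoracic aorta, α1D) or (-)-phenylephrine contraction curves (spleen, α1B).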

SMILES | pKb
COc1cccc(OC)c1OCCNCCOc1ccccc1OCc1ccc(Cl)cc1 [CLOPENPHENDIOXAN] | 9.11
COc1cccc(OC)c1OCCNCCOc1ccccc1OCc1cccc([N+](=O)[O-])c1 | 9.28
COc1cccc(OC)c1OCCNCCOc1ccccc1OCc1ccccc1 | 9.37
COc1cccc(OC)c1OCCNCCOc1ccccc1OCc1ccccc1C | 8.64
COc1cccc(OC)c1OCCNCCOc1ccccc1OCc1cccc(C)c1 | 8.85
COc1cccc(OC)c1OCCNCCOc1ccccc1OCc1ccccc1Cl | 8.59
COc1cccc(OC)c1OCCNCCOc1ccccc1OCc1ccccc1[N+](=O)[O-] | 8.95
COc1cccc(COc2ccccc2OCCNCCOc2c(OC)cccc2OC)c1 | 9.12
COc1cccc(OC)c1OCCNCCOc1ccccc1OCc1ccc([N+](=O)[O-])cc1 | 9.41
COc1cccc(OC)c1OCCNCCOc1ccccc1OCc1ccc(C)cc1 | 9.12
COc1ccccc1COc1ccccc1OCCNCCOc1c(OC)cccc1OC | 8.86
COc1cccc(OC)c1OCCNCCOc1ccccc1OCc1cccc(Cl)c1 | 8.72
COc1ccc(COc2ccccc2OCCNCCOc2c(OC)cccc2OC)cc1 | 9.21

Biological target: T3, Alpha-1A adrenergic receptor (Homo sapiens, UniProt P35348)
T3 sequence (P35348 whole entry): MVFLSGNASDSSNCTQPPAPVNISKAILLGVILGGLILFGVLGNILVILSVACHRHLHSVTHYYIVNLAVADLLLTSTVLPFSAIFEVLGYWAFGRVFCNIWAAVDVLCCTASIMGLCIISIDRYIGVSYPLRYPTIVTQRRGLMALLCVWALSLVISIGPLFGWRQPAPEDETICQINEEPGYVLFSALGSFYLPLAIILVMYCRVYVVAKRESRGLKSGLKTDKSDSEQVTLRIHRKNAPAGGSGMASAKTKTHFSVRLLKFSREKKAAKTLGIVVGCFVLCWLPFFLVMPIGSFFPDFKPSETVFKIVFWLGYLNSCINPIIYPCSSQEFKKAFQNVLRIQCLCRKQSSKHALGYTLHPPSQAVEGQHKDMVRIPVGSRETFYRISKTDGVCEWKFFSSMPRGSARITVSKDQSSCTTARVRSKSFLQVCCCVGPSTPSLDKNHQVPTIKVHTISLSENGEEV
Assay: Displacement of [3H]prazosin from cloned human ADRA1A expressed in CHO cells
Assay type: cell-based

SMILES | Ki
COc1cccc(OC)c1OCCNCCOc1ccccc1OCc1ccc(Cl)cc1 [CLOPENPHENDIOXAN] | 0.251 nM
COc1cccc(OC)c1OCCNCCOc1ccccc1OCc1cccc([N+](=O)[O-])c1 | 0.316 nM
COc1cccc(OC)c1OCCNCCOc1ccccc1OCc1ccccc1 | 0.468 nM
COc1cccc(OC)c1OCCNCCOc1ccccc1OCc1ccccc1C | 1.58 nM
COc1cccc(OC)c1OCCNCCOc1ccccc1OCc1cccc(C)c1 | 0.398 nM
COc1cccc(OC)c1OCCNCCOc1ccccc1OCc1ccccc1Cl | 1.41 nM
COc1cccc(OC)c1OCCNCCOc1ccccc1OCc1ccccc1[N+](=O)[O-] | 7.94 nM
COc1cccc(COc2ccccc2OCCNCCOc2c(OC)cccc2OC)c1 | 2 nM
COc1cccc(OC)c1OCCNCCOc1ccccc1OCc1ccc([N+](=O)[O-])cc1 | 1.26 nM
COc1cccc(OC)c1OCCNCCOc1ccccc1OCc1ccc(C)cc1 | 2 nM
COc1ccccc1COc1ccccc1OCCNCCOc1c(OC)cccc1OC | 2 nM
COc1cccc(OC)c1OCCNCCOc1ccccc1OCc1cccc(Cl)c1 | 0.251 nM
COc1ccc(COc2ccccc2OCCNCCOc2c(OC)cccc2OC)cc1 | 2 nM

Biological target: T4, Alpha-1A adrenergic receptor (Rattus norvegicus) (UniProt P43140)
T4 sequence (whole entry): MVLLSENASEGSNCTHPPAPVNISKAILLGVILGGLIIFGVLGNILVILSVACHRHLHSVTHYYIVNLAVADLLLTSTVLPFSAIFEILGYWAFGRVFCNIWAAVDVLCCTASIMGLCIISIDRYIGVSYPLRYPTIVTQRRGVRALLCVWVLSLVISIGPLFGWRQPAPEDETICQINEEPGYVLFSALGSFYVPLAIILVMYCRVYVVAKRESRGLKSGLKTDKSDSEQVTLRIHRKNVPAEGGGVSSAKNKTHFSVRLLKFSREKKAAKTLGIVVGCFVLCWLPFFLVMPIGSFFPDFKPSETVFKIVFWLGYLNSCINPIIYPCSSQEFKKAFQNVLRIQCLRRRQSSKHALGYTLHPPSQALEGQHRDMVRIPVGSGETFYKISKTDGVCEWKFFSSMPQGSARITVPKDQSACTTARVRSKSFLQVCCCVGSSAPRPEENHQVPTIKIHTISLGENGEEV
Assay: ADRA1A blocking activity assessed by antagonism of (-)-NE induced contractions on isolated rat prostatic vas deferens
Assay type: functional, tissue-based
Outline: as §1

SMILES | pKb
COc1cccc(OC)c1OCCNCCOc1ccccc1OCc1ccc(Cl)cc1 [CLOPENPHENDIOXAN] | 8.17
COc1cccc(OC)c1OCCNCCOc1ccccc1OCc1cccc([N+](=O)[O-])c1 | 8.85
COc1cccc(OC)c1OCCNCCOc1ccccc1OCc1ccccc1 | 8.39
COc1cccc(OC)c1OCCNCCOc1ccccc1OCc1ccccc1C | 7.81
COc1cccc(OC)c1OCCNCCOc1ccccc1OCc1cccc(C)c1 | 8.3
COc1cccc(OC)c1OCCNCCOc1ccccc1OCc1ccccc1Cl | 8.56
COc1cccc(OC)c1OCCNCCOc1ccccc1OCc1ccccc1[N+](=O)[O-] | 8.2
COc1cccc(COc2ccccc2OCCNCCOc2c(OC)cccc2OC)c1 | 8.3
COc1cccc(OC)c1OCCNCCOc1ccccc1OCc1ccc([N+](=O)[O-])cc1 | 8.58
COc1cccc(OC)c1OCCNCCOc1ccccc1OCc1ccc(C)cc1 | 8.23
COc1ccccc1COc1ccccc1OCCNCCOc1c(OC)cccc1OC | 8.53
COc1cccc(OC)c1OCCNCCOc1ccccc1OCc1cccc(Cl)c1 | 8.12
COc1ccc(COc2ccccc2OCCNCCOc2c(OC)cccc2OC)cc1 | 8.54

Biological target: T5, 5-hydroxytryptamine receptor 1A (Homo sapiens, UniProt P08908)
T5 sequence (P08908 whole entry): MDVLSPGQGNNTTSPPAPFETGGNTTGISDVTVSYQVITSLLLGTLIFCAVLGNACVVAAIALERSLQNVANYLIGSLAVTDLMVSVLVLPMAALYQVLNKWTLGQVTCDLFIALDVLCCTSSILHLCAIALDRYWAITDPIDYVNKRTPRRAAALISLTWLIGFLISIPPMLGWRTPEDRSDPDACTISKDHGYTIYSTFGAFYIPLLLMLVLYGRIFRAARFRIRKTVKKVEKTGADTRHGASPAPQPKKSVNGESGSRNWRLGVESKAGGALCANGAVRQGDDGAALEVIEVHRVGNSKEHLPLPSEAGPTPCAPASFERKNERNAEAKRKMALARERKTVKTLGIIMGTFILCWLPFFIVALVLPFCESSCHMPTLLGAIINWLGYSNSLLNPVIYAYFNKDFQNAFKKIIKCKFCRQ
Assay: Displacement of [3H]8-hydroxy-2-(di-n-propylamino)tetralin from cloned human 5HT1A receptor expressed in HeLa cells
Assay type: cell-based
Outline: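 Radioligand binding on cloned human receptors, with [3H]prazosin for α1 subtypes (CHO cells) and [3H]8-OH-DPAT for 5-HT1A (HeLa cells); each experiment in triplicate, Ki from two to three experiments agreeing within ±20%, reported as pKi.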

SMILES | Ki
COc1cccc(OC)c1OCCNCCOc1ccccc1OCc1ccc(Cl)cc1 [CLOPENPHENDIOXAN] | 15.5 nM
COc1cccc(OC)c1OCCNCCOc1ccccc1OCc1cccc([N+](=O)[O-])c1 | 20.9 nM
COc1cccc(OC)c1OCCNCCOc1ccccc1OCc1ccccc1 | 11.7 nM
COc1cccc(OC)c1OCCNCCOc1ccccc1OCc1ccccc1C | 11.2 nM
COc1cccc(OC)c1OCCNCCOc1ccccc1OCc1cccc(C)c1 | 18.2 nM
COc1cccc(OC)c1OCCNCCOc1ccccc1OCc1ccccc1Cl | 4.79 nM
COc1cccc(OC)c1OCCNCCOc1ccccc1OCc1ccccc1[N+](=O)[O-] | 24 nM
COc1cccc(COc2ccccc2OCCNCCOc2c(OC)cccc2OC)c1 | 30.9 nM
COc1cccc(OC)c1OCCNCCOc1ccccc1OCc1ccc([N+](=O)[O-])cc1 | 11.7 nM
COc1cccc(OC)c1OCCNCCOc1ccccc1OCc1ccc(C)cc1 | 22.4 nM
COc1ccccc1COc1ccccc1OCCNCCOc1c(OC)cccc1OC | 23.4 nM
COc1cccc(OC)c1OCCNCCOc1ccccc1OCc1cccc(Cl)c1 | 6.61 nM
COc1ccc(COc2ccccc2OCCNCCOc2c(OC)cccc2OC)cc1 | 17.4 nM
